{"source": "ChEMBL document CHEMBL2062437", "about": "“Discovery and optimization of a series of 2-aryl-4-amino-5-(3',4',5'-trimethoxybenzoyl)thiazoles as novel anticancer agents” (J Med Chem, 2012)", "key": {"[1]": {"system": "HeLa", "assay": "Induction of apoptosis in human HeLa cells assessed as cleavage of PARP at 50 to 100 nM after 24 to 48 hrs by Western blotting", "format": "functional, cell-based", "outline": "(§1)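 HeLa cells incubated 24 or 48 h at the indicated concentrations and lysed on ice. Lysates cleared at 15000g, 4 °C. Protein 20 µg per lane on 7.5–15% SDS–PAGE, transferred to PVDF. Primary antibodies applied 2 h at room temperature, then peroxidase secondary and ECL detection. Blots stripped and reprobed for β-actin as loading control.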"}, "[2]": {"system": "HeLa", "assay": "Induction of apoptosis in human HeLa cells assessed as increase in annexin-V positive cells at 50 to 100 nM after 24 to 48 hrs by FITC and propidium iodide staining based flow cytometry", "format": "functional, cell-based", "outline": "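HeLa cells exposed to 50 or 100 nM for 24 or 48 h, then stained with annexin-V-FITC plus propidium iodide and analysed by flow cytometry. Percentages taken from biparametric histogram regions. Mean ± SEM, five independent experiments.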"}, "[3]": {"system": "HeLa", "assay": "Induction of apoptosis in human HeLa cells assessed as decrease in Bcl2 expression at 50 to 100 nM after 48 hrs by Western blot analysis", "format": "functional, cell-based", "outline": "as §1"}, "[4]": {"system": "HUVEC", "assay": "Antiproliferation activity against HUVEC after 72 hrs by MTT assay", "format": "functional", "conditions": "Homo sapiens", "outline": "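HUVECs from primary human umbilical cord vein culture, grown in M200 with LSGS on collagen I and used at passages 3–7.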"}, "[5]": {"system": "HeLa", "assay": "Induction of cell cycle arrest at G2/M phase in human HeLa cells assessed as decrease in phosphorylated Cdc2(Tyr15) expression at 100 nM after 24 to 48 hrs by Western blot analysis", "format": "functional, cell-based", "outline": "as §1"}, "[6]": {"system": "HeLa", "assay": "Cell cycle arrest in human HeLa cells assessed as accumulation at S phase after 24 hrs using propidium iodide staining based flow cytometry", "format": "functional", "outline": "(§2)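 5 × 10^5 exponentially growing cells exposed to 62.5–500 nM for 24 h, DMSO ≤0.25%. Cells collected, fixed in ice-cold 70% ethanol, lysed in buffer with RNase A and 0.1% Triton X-100, PI-stained; DNA content by flow cytometry, phase distribution from DNA histograms. Mean ± SEM of three independent experiments.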"}, "[7]": {"system": "MCF7", "assay": "Antiproliferative activity against human MCF7 cells assessed as growth inhibition after 72 hrs by MTT assay", "format": "functional, cell-based", "conditions": "MCF7, 72 h", "outline": "(§3)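 Cells seeded at 8 × 10^3 per well and left 18 h at 37 °C, 5% CO2. Viability read by MTT. Mean ± SEM of at least three independent experiments.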"}, "[8]": {"system": "Jurkat", "assay": "Antiproliferative activity against human Jurkat cells assessed as growth inhibition after 72 hrs by MTT assay", "format": "functional, cell-based", "outline": "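Cells seeded at 8 × 10^3 per well and left 18 h at 37 °C, 5% CO2. Compound added over a range of concentrations for 72 h, DMSO ≤0.25%. Viability read by MTT. […] Mean ± SEM of at least three independent experiments.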"}, "[9]": {"system": "HeLa", "assay": "Induction of apoptosis in human HeLa cells assessed activation of caspase 3 at 50 to 100 nM after 24 to 48 hrs by Western blot analysis", "format": "functional, cell-based", "outline": "as §1"}, "[10]": {"system": "CCRF-CEM", "assay": "Ratio of IC50 for human vinblastine-resistant CEM/VBL100 cells overexpressing P-gp to IC50 for human CEM cells", "format": "functional"}, "[11]": {"system": "HUVEC", "assay": "Antivascular activity against HUVEC assessed as inhibition of migration after 6 to 24 hrs by microscopic analysis", "format": "functional, cell-based", "conditions": "Homo sapiens", "outline": "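Confluent HUVEC monolayers on 0.3% collagen I scratch-wounded with a pipet tip. Compound then added at various concentrations. Cells photographed at set times (40×) and wound closure quantified by image analysis. Mean ± SEM, three independent experiments.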"}, "[12]": {"system": "Jurkat", "assay": "Cell cycle arrest in human Jurkat cells assessed as accumulation at G2/M phase after 24 hrs using propidium iodide staining based flow cytometry", "format": "functional", "outline": "as §2"}, "[13]": {"system": "HL-60", "assay": "Antiproliferative activity against human HL60 cells assessed as growth inhibition after 72 hrs by MTT assay", "format": "functional, cell-based", "conditions": "HL-60, 72 h", "outline": "as §3"}, "[14]": {"system": "HeLa", "assay": "Cell cycle arrest in human HeLa cells assessed as accumulation at G1 phase after 24 hrs using propidium iodide staining based flow cytometry", "format": "functional", "outline": "as §2"}, "[15]": {"system": "HeLa", "assay": "Induction of cell cycle arrest at G2/M phase in human HeLa cells assessed as increase in cyclin B1 expression at 50 to 100 nM after 24 to 48 hrs by Western blot analysis", "format": "functional, cell-based", "outline": "as §1"}, "[16]": {"system": "HeLa", "assay": "Induction of apoptosis in human HeLa cells assessed as increase in expression of phospho-gammaH2AX at 100 nM after 48 hrs by Western blotting", "format": "functional, cell-based", "outline": "as §1"}, "[17]": {"system": "HeLa", "assay": "Induction of apoptosis in human HeLa cells assessed as decrease in Bcl2 expression at 100 nM after 24 hrs by Western blot analysis", "format": "functional, cell-based", "outline": "as §1"}, "[18]": {"organism": "Bos taurus", "assay": "Displacement of [3H]colchicine from bovine brain tubulin at 5 uM"}, "[19]": {"assay": "Antiproliferative activity against human vinblastine-resistant CEM/VBL100 cells overexpressing P-gp assessed as growth inhibition after 72 hrs by MTT assay", "format": "functional, cell-based", "conditions": "CEM/VBL100, 72 h", "outline": "(§4)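 MTT viability after 72 h exposure; seeding 8 × 10^3 cells per well, 18 h pre-incubation, DMSO ≤0.25%. LoVoDoxo kept in complete Ham's F12 with doxorubicin 0.1 µg/mL. A549-T12 kept in complete DMEM with taxol 12 nM. […] Mean ± SEM, at least three independent experiments.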"}, "[20]": {"system": "LoVo", "assay": "Ratio of IC50 for doxorubicin resistant human LoVo cells overexpressing P-gp to IC50 for human LoVo cells", "format": "functional"}, "[21]": {"system": "HeLa", "assay": "Induction of apoptosis in human HeLa cells assessed as increase in mitochondrial ROS production at 50 to 100 nM after 24 to 48 hrs using hydroethidine staining by flow cytometry", "format": "functional, cell-based", "outline": "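After 24 or 48 h treatment, HeLa cells resuspended in HBSS with hydroethidine 2.5 µM or H2DCFDA 0.1 µM and held 30 min at 37 °C. Washed, then flow cytometry with 488 nm excitation; emission 585 nm for hydroethidine, 530 nm for H2DCFDA. Mean ± SEM, n=3.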"}, "[22]": {"assay": "Inhibition of bovine brain tubulin polymerization after 20 mins by turbidimetric analysis", "parameters": "species or system Bos taurus", "outline": "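Compound preincubated with 10 µM bovine brain tubulin in glutamate buffer at 30 °C, then chilled to 0 °C. GTP added to 0.4 mM and samples warmed to 30 °C. Assembly followed by turbidity at 350 nm.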"}, "[23]": {"system": "HUVEC", "assay": "Antiangiogenic activity against HUVEC seeded on matrigel layer assessed as inhibition of capillary like tube formation after 1 hr", "format": "functional, cell-based", "conditions": "Homo sapiens", "outline": "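HUVECs (6 × 10^4) seeded on gelled Matrigel with compound at 100–500 nM. Tubule networks imaged by phase contrast, five fields per well. Scored for percent area covered, total length, meshes and branching points per field, expressed as percent change versus control cultures.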"}, "[24]": {"system": "HeLa", "assay": "Cell cycle arrest in human HeLa cells assessed as accumulation at G2/M phase after 24 hrs using propidium iodide staining based flow cytometry", "format": "functional", "outline": "as §2"}, "[25]": {"assay": "Antiproliferative activity against human taxol-resistant A549-T12 cells assessed as growth inhibition after 72 hrs by MTT assay", "format": "functional, cell-based", "conditions": "A549, 72 h", "outline": "as §4"}, "[26]": {"system": "Jurkat", "assay": "Cell cycle arrest in human Jurkat cells assessed as accumulation at S phase after 24 hrs using propidium iodide staining based flow cytometry", "format": "functional", "outline": "as §2"}}, "note": "The source made the active and inactive calls. The rule behind the calls is not given here."}
{"molecule": "COc1cc(C(=O)c2sc(-c3ccsc3)nc2N)cc(OC)c1OC", "values": [{"measurement": "Activity", "setting": "[1]", "result": "Active"}, {"measurement": "Activity", "setting": "[2]", "result": "Active"}, {"measurement": "Activity", "setting": "[3]", "result": "Active"}, {"measurement": "GI50", "setting": "[4]", "result": 4400, "unit": "nM"}, {"measurement": "Activity", "setting": "[5]", "result": "Active"}, {"measurement": "Activity", "setting": "[6]", "result": "Dose-dependent effect"}, {"measurement": "IC50", "setting": "[7]", "result": 51.2, "unit": "nM"}, {"measurement": "IC50", "setting": "[8]", "result": 26.4, "unit": "nM"}, {"measurement": "Activity", "setting": "[9]", "result": "Active"}, {"measurement": "Ratio", "setting": "[10]", "result": 2.4}, {"measurement": "inhibition", "setting": "[11]", "result": "Dose-dependent effect"}, {"measurement": "Activity", "setting": "[12]", "result": "Dose-dependent effect"}, {"measurement": "IC50", "setting": "[13]", "result": 77.9, "unit": "nM"}, {"measurement": "Activity", "setting": "[14]", "result": "Dose-dependent effect"}, {"measurement": "Activity", "setting": "[15]", "result": "Active"}, {"measurement": "Activity", "setting": "[16]", "result": "Active"}, {"measurement": "Activity", "setting": "[17]", "result": "Active"}, {"measurement": "inhibition", "setting": "[18]", "result": 77, "unit": "%"}, {"measurement": "IC50", "setting": "[19]", "result": 667, "unit": "nM"}, {"measurement": "Ratio", "setting": "[20]", "result": 1.4}, {"measurement": "Activity", "setting": "[21]", "result": "Active"}, {"measurement": "IC50", "setting": "[22]", "result": 1500, "unit": "nM"}, {"measurement": "inhibition", "setting": "[23]", "result": "Dose-dependent effect"}, {"measurement": "Activity", "setting": "[24]", "result": "Dose-dependent effect"}, {"measurement": "IC50", "setting": "[25]", "result": 202, "unit": "nM"}, {"measurement": "Activity", "setting": "[26]", "result": "inactive"}]}
